Values after ≈ are worked out from the molar mass of the structure shown.
Columns and labels:
[1] = test system: HEK-293T; assay: Cytotoxicity against HEK293T cells measured after 48 hrs by CCK8 assay; assay type: cell-based; settings: Homo sapiens
Method in brief: (§1)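 Cells kept in DMEM with 10% FBS and penicillin-streptomycin at 37 °C, 5% CO2. About 1×10^4 cells per well attached for 24 h, then exposed for 48 h to 0.3, 1, 3, 10, 30 and 100 µmol/L of compound, in triplicate wells. CCK-8 added for 3 h, OD read at 450 nm. IC50 is the concentration inhibiting growth by 50%.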

[2] = test system: Staphylococcus aureus; assay: Antibacterial activity against Staphylococcus aureus CMCC 25923 measured after 24 hrs by ELISA; assay type: functional; settings: CMCC 25923, 24 h
Method in brief: (§2)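 Broth microdilution MIC. Mid-log bacteria in MHB or TSB diluted 1000-fold, inoculated at 10^5 CFU/mL. Compounds added from DMSO stocks; final DMSO at most 0.05%. Incubation 24 h at 37 °C. Growth read as absorbance at 630 nm. MIC taken as the lowest concentration giving complete growth inhibition. Three independent experiments.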

[3] = Selectivity index, ratio of IC50 for HEK293T cells to MIC for Escherichia coli CMCC 44568; assay type: toxicity; settings: human, read-out: Selectivity Index
[4] = test system: Escherichia coli; assay: Antibacterial activity against multidrug-resistant Escherichia coli ATCC BAA-196 measured after 24 hrs by ELISA; assay type: functional; settings: ATCC BAA-196, 24 h
Method in brief: (§3)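 Broth serial dilution MIC. Mid-log bacteria in Mueller-Hinton or Tryptone Soya broth, diluted 1000-fold and inoculated at 10^5 CFU/mL. Compounds from DMSO stock, final DMSO ≤0.05%. Incubated 24 h at 37 °C; growth read as absorbance at 630 nm. MIC is the lowest concentration giving complete growth inhibition. Three independent experiments.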

[5] = test system: Bacillus subtilis; assay: Antibacterial activity against Bacillus subtilis CMCC 63501 measured after 24 hrs by ELISA; assay type: functional; settings: CMCC 63501, 24 h; method in brief: as §2
[6] = test system: Staphylococcus aureus; assay: Antibacterial activity against methicillin-resistant Staphylococcus aureus ATCC 33591 measured after 24 hrs by ELISA; assay type: functional; settings: ATCC 33591, 24 h; method in brief: as §3
[7] = Selectivity index, ratio of IC50 for HEK293T cells to MIC for Staphylococcus aureus CMCC(B) 26003; assay type: toxicity; settings: human, read-out: Selectivity Index
[8] = test system: Streptococcus pyogenes; assay: Antibacterial activity against Streptococcus pyogenes CMCC 32067 measured after 24 hrs by ELISA; assay type: functional; settings: CMCC 32067, 24 h; method in brief: as §2
[9] = Selectivity index, ratio of IC50 for HEK293T cells to MIC for Bacillus subtilis CMCC 63501; assay type: toxicity; settings: human, read-out: Selectivity Index
[10] = test system: Staphylococcus aureus; assay: Antibacterial activity against Staphylococcus aureus CMCC(B) 26003 measured after 24 hrs by ELISA; assay type: functional; settings: CMCC(B) 26003, 24 h; method in brief: as §2
[11] = Selectivity index, ratio of IC50 for HEK293T cells to MIC for Streptococcus pyogenes CMCC 32067; assay type: toxicity; settings: human, read-out: Selectivity Index
[12] = Selectivity index, ratio of IC50 for HEK293T cells to MIC for methicillin-resistant Staphylococcus aureus ATCC 33591; assay type: toxicity; settings: human, read-out: Selectivity Index
[13] = test system: Escherichia coli; assay: Antibacterial activity against Escherichia coli CMCC 44568 measured after 24 hrs by ELISA; assay type: functional; settings: CMCC 44568, 24 h; method in brief: as §2
[14] = Selectivity index, ratio of IC50 for HEK293T cells to MIC for methicillin-resistant Staphylococcus aureus ATCC 43300; assay type: toxicity; settings: human, read-out: Selectivity Index
[15] = Selectivity index, ratio of IC50 for HEK293T cells to MIC for Pseudomonas aeruginosa CMCC 10104; assay type: toxicity; settings: human, read-out: Selectivity Index
[16] = Cytotoxicity against human A590 cells measured after 48 hrs by CCK8 assay; assay type: functional, cell-based; method in brief: as §1
[17] = Selectivity index, ratio of IC50 for HEK293T cells to MIC for multidrug-resistant Escherichia coli ATCC BAA-196; assay type: toxicity; settings: human, read-out: Selectivity Index
[18] = test system: Enterococcus faecalis; assay: Antibacterial activity against Enterococcus faecalis CMCC 29212 measured after 24 hrs by ELISA; assay type: functional; settings: CMCC 29212, 24 h; method in brief: as §2
[19] = Selectivity index, ratio of IC50 for HEK293T cells to MIC for multidrug-resistant Pseudomonas aeruginosa ATCC BAA-2111; assay type: toxicity; settings: human, read-out: Selectivity Index
[20] = test system: SGC-7901; assay: Cytotoxicity against human SGC7901 cells measured after 48 hrs by CCK8 assay; assay type: functional, cell-based; settings: SGC-7901, 48 h; method in brief: as §1
[21] = Selectivity index, ratio of IC50 for HEK293T cells to MIC for Streptococcus pneumoniae CMCC 31968; assay type: toxicity; settings: human, read-out: Selectivity Index
[22] = test system: Staphylococcus aureus; assay: Antibacterial activity against methicillin-resistant Staphylococcus aureus ATCC 43300 measured after 24 hrs by ELISA; assay type: functional; settings: ATCC 43300, 24 h; method in brief: as §3
[23] = Selectivity index, ratio of IC50 for HEK293T cells to MIC for Enterococcus faecalis CMCC 29212; assay type: toxicity; settings: human, read-out: Selectivity Index
[24] = test system: Escherichia coli; assay: Antibacterial activity against Escherichia coli CMCC 44568 assessed as ratio of MIC after and before 16 passages at sub-MIC; assay type: functional
Method in brief: (§4)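 Resistance by serial passage. After an initial broth-dilution MIC, bacteria grown at MIC/2 were transferred to a fresh MIC assay every 22 h incubation, repeatedly. Norfloxacin was the comparator antibiotic. MIC was tracked against passage day.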

[25] = Selectivity index, ratio of IC50 for HEK293T cells to MIC for Staphylococcus aureus CMCC 25923; assay type: toxicity; settings: human, read-out: Selectivity Index
[26] = Selectivity index, ratio of IC50 for HEK293T cells to MIC for Escherichia coli CMCC 25922; assay type: toxicity; settings: human, read-out: Selectivity Index
[27] = test system: Streptococcus pneumoniae; assay: Antibacterial activity against Streptococcus pneumoniae CMCC 31968 measured after 24 hrs by ELISA; assay type: functional; settings: CMCC 31968, 24 h
[28] = test system: Escherichia coli; assay: Antibacterial activity against Escherichia coli CMCC 25922 measured after 24 hrs by ELISA; assay type: functional; settings: CMCC 25922, 24 h; method in brief: as §2
[29] = test system: Pseudomonas aeruginosa; assay: Antibacterial activity against multidrug-resistant Pseudomonas aeruginosa ATCC BAA-2111 measured after 24 hrs by ELISA; assay type: functional; settings: ATCC BAA-2111, 24 h; method in brief: as §3
[30] = test system: Pseudomonas aeruginosa; assay: Antibacterial activity against Pseudomonas aeruginosa CMCC 27853 measured after 24 hrs by ELISA; assay type: functional; settings: CMCC 27853, 24 h; method in brief: as §2
[31] = test system: Staphylococcus aureus; assay: Antibacterial activity against Staphylococcus aureus CMCC 25923 assessed as ratio of MIC after and before 16 passages at sub-MIC; assay type: functional; method in brief: as §4
[32] = test system: Pseudomonas aeruginosa; assay: Antibacterial activity against Pseudomonas aeruginosa CMCC 10104 measured after 24 hrs by ELISA; assay type: functional; settings: CMCC 10104, 24 h; method in brief: as §2
[33] = Selectivity index, ratio of IC50 for HEK293T cells to MIC for Pseudomonas aeruginosa CMCC 27853; assay type: toxicity; settings: human, read-out: Selectivity Index

| Compound | MIC [2] [µM] | MIC [4] [µM] | MIC [5] [µM] | MIC [6] [µM] | MIC [8] [µM] | MIC [10] [µM] | MIC [13] [µM] | MIC [18] [µM] | MIC [22] [µM] | Ratio [24] | MIC [27] [µM] | MIC [28] [µM] | MIC [29] [µM] | MIC [30] [µM] | Ratio [31] | MIC [32] [µM] | also measured |
| --- | --- | --- | --- | --- | --- | --- | --- | --- | --- | --- | --- | --- | --- | --- | --- | --- | --- |
| C/C(=N/NC(=N)N)c1cn(S(=O)(=O)c2ccc(C)cc2)c2ccc(Br)cc12 | 2.24 (≈ 1 µg/mL) | 0.56 (≈ 0.251 µg/mL) | 4.47 (≈ 2 µg/mL) | 2.24 (≈ 1 µg/mL) | 286 (≈ 128 µg/mL) | 4.47 (≈ 2 µg/mL) | 1.12 (≈ 0.502 µg/mL) | 8.94 (≈ 4.01 µg/mL) | 1.12 (≈ 0.502 µg/mL) | 0 | 2.24 (≈ 1 µg/mL) | 286 (≈ 128 µg/mL) | > 71.6 | > 286 | 0 | > 286 | IC50 [1]: 56.4 µM; selectivity ratio [3]: 50.4; selectivity ratio [7]: 12.6; selectivity ratio [9]: 12.6; selectivity ratio [11]: 0.2; selectivity ratio [12]: 25.2; selectivity ratio [14]: 50.4; selectivity ratio [15]: < 0.2; IC50 [16]: 4.44 µM; selectivity ratio [17]: 101; selectivity ratio [19]: < 0.79; IC50 [20]: 1.51 µM; selectivity ratio [21]: 25.2; selectivity ratio [23]: 6.31; selectivity ratio [25]: 25.2; selectivity ratio [26]: 0.2; selectivity ratio [33]: < 0.2 |
| CCn1cc(C(=O)O)c(=O)c2cc(F)c(N3CCNCC3)cc21 [NORFLOXACIN] | 0.39 (≈ 0.125 µg/mL) | 1.57 (≈ 0.501 µg/mL) | 6.27 (≈ 2 µg/mL) | 0.78 (≈ 0.249 µg/mL) | > 401 | 0.39 (≈ 0.125 µg/mL) | 0.39 (≈ 0.125 µg/mL) | 3.13 (≈ 1 µg/mL) | 1.57 (≈ 0.501 µg/mL) | 16 | > 401 | 0.39 (≈ 0.125 µg/mL) | 3.13 (≈ 1 µg/mL) | 6.27 (≈ 2 µg/mL) | 32 | 12.5 (≈ 4 µg/mL) | – |

Reference: ChEMBL document CHEMBL4400518, “Synthesis, antimicrobial and cytotoxic activities, and molecular docking studies of N-arylsulfonylindoles containing an aminoguanidine, a semicarbazide, and a thiosemicarbazide moiety” (Eur J Med Chem, 2019)
